The record followed here is ChEMBL document CHEMBL3392981, “Synthesis and pharmacological evaluation of dual acting ligands targeting the adenosine A2A and dopamine D2 receptors for the potential treatment of Parkinson's disease” (J Med Chem, 2015).

Bounds are passed on as bounds.

Chain of Adenosine receptor A2a (P29274 whole entry): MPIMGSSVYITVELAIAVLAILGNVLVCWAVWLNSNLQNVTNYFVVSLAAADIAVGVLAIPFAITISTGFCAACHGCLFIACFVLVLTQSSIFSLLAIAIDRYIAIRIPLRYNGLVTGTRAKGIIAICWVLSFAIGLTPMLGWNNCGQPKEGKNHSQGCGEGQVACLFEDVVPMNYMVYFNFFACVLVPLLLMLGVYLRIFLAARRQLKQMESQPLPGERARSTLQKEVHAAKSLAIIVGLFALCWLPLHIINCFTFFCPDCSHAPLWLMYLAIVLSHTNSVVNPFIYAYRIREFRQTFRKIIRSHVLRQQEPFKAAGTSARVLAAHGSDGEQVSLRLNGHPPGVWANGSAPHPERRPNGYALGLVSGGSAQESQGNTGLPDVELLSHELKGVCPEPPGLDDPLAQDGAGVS

The first series has as its target Adenosine receptor A2a (Homo sapiens, UniProt P29274). Briefly: Inhibition of human adenosine A2A receptor expressed in FlpIn-CHO cells assessed as inhibition of NECA-induced cAMP accumulation incubated for 30 mins by fluorescence assay. To be noted: read-out: IC50. The format is functional, cell-based. For orientation: cAMP levels reflect the balance of adenylyl cyclase and phosphodiesterase activity.
In the case of `Nc1nc(NC2CCN(CCc3cccc4c3CC(=O)N4)CC2)nc2nc(-c3ccco3)nn12`, the IC50 amounted to 1510 nM.

Turning to `COC(=O)CCCCCCCCCCCNC(=O)CCCOc1ccc(CCNc2nc(N)n3nc(-c4ccco4)nc3n2)cc1`, the IC50 was determined as 437 nM.

Consider `CN(CCCNc1nc(N)n2nc(-c3ccco3)nc2n1)CCc1cccc2c1CC(=O)N2`, for which the IC50 stood at 1120 nM.

On to `CCCN(CCCNC(=O)CCCNC(=O)CCCOc1ccc(CCNc2nc(N)n3nc(-c4ccco4)nc3n2)cc1)CCc1cccc2c1CC(=O)N2`, for which the IC50 came out at 110 nM.

As to `Nc1nc(N2CCCN(CCc3cccc4c3CC(=O)N4)CC2)nc2nc(-c3ccco3)nn12.O=C(O)C(F)(F)F`, the IC50 amounted to 1480 nM.

For the molecule `CCCN(CCCNC(=O)COc1ccc(CCNc2nc(N)n3nc(-c4ccco4)nc3n2)cc1)CCc1cccc2c1CC(=O)N2`, the IC50 is 63 nM.

Regarding `CC(C)(C)OC(=O)N1CCC(Nc2nc(N)n3nc(-c4ccco4)nc3n2)CC1`, the IC50 is 1740 nM.

With `CCCN(CCCNC(=O)CCCCCCCCCCCNC(=O)OC(C)(C)C)CCc1cccc2c1CC(=O)N2`, the IC50 is more than 100000 nM.

For `Nc1nc(N2CCN(CCc3cccc4c3CC(=O)N4)CC2)nc2nc(-c3ccco3)nn12`, the IC50 came out at 59 nM.

For the molecule `CCCN(CCCCCCNc1nc(N)n2nc(-c3ccco3)nc2n1)CCc1cccc2c1CC(=O)N2`, the IC50 came to 1780 nM.

Take `CCCN(CCCNc1nc(N)n2nc(-c3ccco3)nc2n1)CCc1cccc2c1CC(=O)N2`: the IC50 was 912 nM.

`CCCN(CCCNC(=O)CCCCCCCCCCCNC(=O)CCCOc1ccc(CCNc2nc(N)n3nc(-c4ccco4)nc3n2)cc1)CCc1cccc2c1CC(=O)N2`: the IC50 was 1070 nM.

As for `CCCN(CCCNc1nc(Oc2ccc(CCNc3nc(N)n4nc(-c5ccco5)nc4n3)cc2)nc(N2CCOCC2)n1)CCc1cccc2c1CC(=O)N2.O=CO`, the IC50 worked out at 120 nM.

The same series, now with this note: read-out: pIC50 (converted).
For `Nc1nc(NC2CCN(CCc3cccc4c3CC(=O)N4)CC2)nc2nc(-c3ccco3)nn12`, the IC50 is 1510 nM.

Take `COC(=O)CCCCCCCCCCCNC(=O)CCCOc1ccc(CCNc2nc(N)n3nc(-c4ccco4)nc3n2)cc1`: the IC50 was 437 nM.

For `CN(CCCNc1nc(N)n2nc(-c3ccco3)nc2n1)CCc1cccc2c1CC(=O)N2`, the IC50 is 1120 nM.

Regarding `CCCN(CCCNC(=O)CCCNC(=O)CCCOc1ccc(CCNc2nc(N)n3nc(-c4ccco4)nc3n2)cc1)CCc1cccc2c1CC(=O)N2`, the IC50 was 110 nM.

For `Nc1nc(N2CCCN(CCc3cccc4c3CC(=O)N4)CC2)nc2nc(-c3ccco3)nn12.O=C(O)C(F)(F)F`, the IC50 is 1480 nM.

With `CCCN(CCCNC(=O)COc1ccc(CCNc2nc(N)n3nc(-c4ccco4)nc3n2)cc1)CCc1cccc2c1CC(=O)N2`, the IC50 was 63.1 nM.

`CC(C)(C)OC(=O)N1CCC(Nc2nc(N)n3nc(-c4ccco4)nc3n2)CC1`: the IC50 is 1740 nM.

As for `Nc1nc(N2CCN(CCc3cccc4c3CC(=O)N4)CC2)nc2nc(-c3ccco3)nn12`, the IC50 is 58.9 nM.

Turning to `CCCN(CCCCCCNc1nc(N)n2nc(-c3ccco3)nc2n1)CCc1cccc2c1CC(=O)N2`, the IC50 was 1780 nM.

Regarding `CCCN(CCCNc1nc(N)n2nc(-c3ccco3)nc2n1)CCc1cccc2c1CC(=O)N2`, the IC50 is 912 nM.

For the molecule `CCCN(CCCNC(=O)CCCCCCCCCCCNC(=O)CCCOc1ccc(CCNc2nc(N)n3nc(-c4ccco4)nc3n2)cc1)CCc1cccc2c1CC(=O)N2`, the IC50 was 1070 nM.

Consider `CCCN(CCCNc1nc(Oc2ccc(CCNc3nc(N)n4nc(-c5ccco5)nc4n3)cc2)nc(N2CCOCC2)n1)CCc1cccc2c1CC(=O)N2.O=CO`, for which the IC50 is 120 nM.

The target in the next series is T1, D(2) dopamine receptor (Homo sapiens, UniProt P14416). The series is described as follows: Agonist activity at human dopamine D2L receptor expressed in CHO cell membranes incubated for 1 hr by [35S]GTPgammaS binding assay. The format is functional.
T1 sequence (P14416 whole entry): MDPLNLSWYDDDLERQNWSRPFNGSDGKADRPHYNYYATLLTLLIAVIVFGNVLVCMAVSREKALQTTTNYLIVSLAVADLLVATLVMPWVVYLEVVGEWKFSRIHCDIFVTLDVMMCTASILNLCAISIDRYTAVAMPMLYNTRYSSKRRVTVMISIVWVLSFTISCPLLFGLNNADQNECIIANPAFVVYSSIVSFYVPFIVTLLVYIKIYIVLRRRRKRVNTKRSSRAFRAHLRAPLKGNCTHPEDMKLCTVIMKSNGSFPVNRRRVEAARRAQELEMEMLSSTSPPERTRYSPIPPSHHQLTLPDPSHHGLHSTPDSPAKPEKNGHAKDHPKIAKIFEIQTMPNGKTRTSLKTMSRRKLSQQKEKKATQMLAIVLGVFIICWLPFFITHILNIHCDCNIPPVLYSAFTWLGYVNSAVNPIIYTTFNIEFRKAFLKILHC
Settings: not given
`Nc1nc(NC2CCN(CCc3cccc4c3CC(=O)N4)CC2)nc2nc(-c3ccco3)nn12` came in with an EC50 of more than 100000 nM.

`COC(=O)CCCCCCCCCCCNC(=O)CCCOc1ccc(CCNc2nc(N)n3nc(-c4ccco4)nc3n2)cc1` had an EC50 of more than 100000 nM.

`CN(CCCNc1nc(N)n2nc(-c3ccco3)nc2n1)CCc1cccc2c1CC(=O)N2`: it took 389 nM to reach a half-maximal effect (EC50).

Molecule `CCCN(CCCNC(=O)CCCNC(=O)CCCOc1ccc(CCNc2nc(N)n3nc(-c4ccco4)nc3n2)cc1)CCc1cccc2c1CC(=O)N2` displayed an EC50 of 785 nM.

With `Nc1nc(N2CCCN(CCc3cccc4c3CC(=O)N4)CC2)nc2nc(-c3ccco3)nn12.O=C(O)C(F)(F)F`, the EC50 was more than 100000 nM.

Take `CCCN(CCCNC(=O)COc1ccc(CCNc2nc(N)n3nc(-c4ccco4)nc3n2)cc1)CCc1cccc2c1CC(=O)N2`: the EC50 was determined as 148 nM.

`CCCN(CCCNC(=O)CCCCCCCCCCCNC(=O)OC(C)(C)C)CCc1cccc2c1CC(=O)N2` had an EC50 of 114 nM.

`Nc1nc(N2CCN(CCc3cccc4c3CC(=O)N4)CC2)nc2nc(-c3ccco3)nn12` gave an EC50 of more than 100000 nM.

As to `CCCN(CCCCCCNc1nc(N)n2nc(-c3ccco3)nc2n1)CCc1cccc2c1CC(=O)N2`, the EC50 came to 38 nM.

Take `CCCN(CCCNc1nc(N)n2nc(-c3ccco3)nc2n1)CCc1cccc2c1CC(=O)N2`: the EC50 was 88 nM.

`CCCN(CCCNC(=O)CCCCCCCCCCCNC(=O)CCCOc1ccc(CCNc2nc(N)n3nc(-c4ccco4)nc3n2)cc1)CCc1cccc2c1CC(=O)N2`: it took 1400 nM to reach a half-maximal effect (EC50).

`CCCN(CCCNc1nc(Oc2ccc(CCNc3nc(N)n4nc(-c5ccco5)nc4n3)cc2)nc(N2CCOCC2)n1)CCc1cccc2c1CC(=O)N2.O=CO` gave an EC50 of 311 nM.

The same series, now with this note: cho.
The molecule `Nc1nc(NC2CCN(CCc3cccc4c3CC(=O)N4)CC2)nc2nc(-c3ccco3)nn12` had a pEC50 of less than 4.

For `COC(=O)CCCCCCCCCCCNC(=O)CCCOc1ccc(CCNc2nc(N)n3nc(-c4ccco4)nc3n2)cc1`, the pEC50 is listed as less than 4.

For the molecule `Nc1nc(N2CCCN(CCc3cccc4c3CC(=O)N4)CC2)nc2nc(-c3ccco3)nn12.O=C(O)C(F)(F)F`, the pEC50 is listed as less than 4.

On to `Nc1nc(N2CCN(CCc3cccc4c3CC(=O)N4)CC2)nc2nc(-c3ccco3)nn12`, for which the pEC50 is less than 4.

The target of a further series is T1, D(2) dopamine receptor. The series is described as follows: Agonist activity at human dopamine D2L receptor expressed in CHO cell membranes incubated for 1 hr by [35S]GTPgammaS binding assay relative to 100 uM quinelorane. Type of series: functional.
Settings: not given
`CN(CCCNc1nc(N)n2nc(-c3ccco3)nc2n1)CCc1cccc2c1CC(=O)N2` had an Emax of 77%.

In turn, `CCCN(CCCNC(=O)CCCNC(=O)CCCOc1ccc(CCNc2nc(N)n3nc(-c4ccco4)nc3n2)cc1)CCc1cccc2c1CC(=O)N2` gave an Emax of 68%.

`CCCN(CCCNC(=O)COc1ccc(CCNc2nc(N)n3nc(-c4ccco4)nc3n2)cc1)CCc1cccc2c1CC(=O)N2`: the Emax was 88%.

In turn, `CCCN(CCCNC(=O)CCCCCCCCCCCNC(=O)OC(C)(C)C)CCc1cccc2c1CC(=O)N2` displayed an Emax of 66%.

Turning to `CCCN(CCCCCCNc1nc(N)n2nc(-c3ccco3)nc2n1)CCc1cccc2c1CC(=O)N2`, the Emax was 77%.

`CCCN(CCCNc1nc(N)n2nc(-c3ccco3)nc2n1)CCc1cccc2c1CC(=O)N2` gave an Emax of 89%.

On to `CCCN(CCCNC(=O)CCCCCCCCCCCNC(=O)CCCOc1ccc(CCNc2nc(N)n3nc(-c4ccco4)nc3n2)cc1)CCc1cccc2c1CC(=O)N2`, for which the Emax was determined as 38%.

Turning to `CCCN(CCCNc1nc(Oc2ccc(CCNc3nc(N)n4nc(-c5ccco5)nc4n3)cc2)nc(N2CCOCC2)n1)CCc1cccc2c1CC(=O)N2.O=CO`, the Emax came to 65%.

Tested on in the next series: not listed separately
Briefly: Fraction unbound in Wistar Han rat blood at 5 uM incubated for 4 hrs by dialysis and LC-MS/MS method.
Settings: not given
The format is ADME, tissue-based. A digest of the protocol: (§1)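 Blood and brain tissue were taken from Wistar Han rat and tested in vitro. Percent fraction unbound was determined in each matrix (undiluted Fu). The brain:blood partition ratio (Kbb) was derived as an in vitro predictor of CNS penetration. Runs were in triplicate, and values are reported as mean ± SD.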
Turning to `Nc1nc(N2CCN(CCc3cccc4c3CC(=O)N4)CC2)nc2nc(-c3ccco3)nn12`, the fraction unbound at 4 h, 5 µM was 0.0605.

`CCCN(CCCNc1nc(N)n2nc(-c3ccco3)nc2n1)CCc1cccc2c1CC(=O)N2`: the fraction unbound at 4 h, 5 µM was 0.198.

For `CCCN(CCCNc1nc(Oc2ccc(CCNc3nc(N)n4nc(-c5ccco5)nc4n3)cc2)nc(N2CCOCC2)n1)CCc1cccc2c1CC(=O)N2.O=CO`, the fraction unbound at 4 h, 5 µM worked out at 0.0222.

Tested on in a further series: not listed separately
The series is described as follows: Fraction unbound in Wistar Han rat brain at 5 uM incubated for 4 hrs by dialysis and LC-MS/MS method. The format is ADME, tissue-based.
Settings: not given
Put shortly: as §1
As to `Nc1nc(N2CCN(CCc3cccc4c3CC(=O)N4)CC2)nc2nc(-c3ccco3)nn12`, the free fraction (fraction unbound) at 4 h, 5 µM amounted to 0.0563.

In turn, `CCCN(CCCNc1nc(N)n2nc(-c3ccco3)nc2n1)CCc1cccc2c1CC(=O)N2` returned a fraction unbound at 4 h, 5 µM of 0.153.

Molecule `CCCN(CCCNc1nc(Oc2ccc(CCNc3nc(N)n4nc(-c5ccco5)nc4n3)cc2)nc(N2CCOCC2)n1)CCc1cccc2c1CC(=O)N2.O=CO` came in with a fraction unbound at 4 h, 5 µM of 0.0061.

Tested on in the next series: not listed separately
The series is described as follows: Blood-brain partition ratio in Wistar Han rat at 5 uM incubated for 4 hrs by dialysis and LC-MS/MS method. To be noted: in vitro. The format is ADME, tissue-based. A digest of the protocol: as §1
With `Nc1nc(N2CCN(CCc3cccc4c3CC(=O)N4)CC2)nc2nc(-c3ccco3)nn12`, the Kbb was 1.07.

In the case of `CCCN(CCCNc1nc(N)n2nc(-c3ccco3)nc2n1)CCc1cccc2c1CC(=O)N2`, the Kbb is 1.29.

Consider `CCCN(CCCNc1nc(Oc2ccc(CCNc3nc(N)n4nc(-c5ccco5)nc4n3)cc2)nc(N2CCOCC2)n1)CCc1cccc2c1CC(=O)N2.O=CO`, for which the Kbb is recorded as 3.64.

A word on the EC50: it is the concentration needed to bring the measured effect to its halfway point. Low readings indicate a more potent agent, high ones a less potent agent. The term pEC50 denotes the negative decadic logarithm of the EC50, by convention in mol/L. A high value points to a low EC50. Broadly, the Emax is the maximal effect, on the per cent scale that the assay sets. As usually defined, the fraction unbound is the share of the substance not bound to proteins or other matrix. Read a high fraction unbound as much free substance.
